Results on 1 compound are retold here after ChEMBL document CHEMBL4325822, “Discovery of a tetrazolyl β-carboline with in vitro and in vivo osteoprotective activity under estrogen-deficient conditions” (Medchemcomm, 2018).

Series [1] in a line: Toxicity in Sprague-Dawley rat model of OVX-induced bone loss assessed as luminal epithelial height at 1 mg/kg, po via gavage for 12 weeks (reference value: 27.29 +/- 0.96 umeter). Format: organism-based. The following applies: in vivo, 2016 h.
Series [2] can be described thus: Increase in Runx2 mRNA expression in Sprague-Dawley rat calvarial osteoblasts at 100 pM by RT-PCR method relative to control. Format: functional, Calvarial osteoblast.
Series [3] in a line: Increase in BMP2 mRNA expression in Sprague-Dawley rat calvarial osteoblasts at 100 pM by RT-PCR method relative to control. Format: functional, Calvarial osteoblast. An outline of the steps:
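Primary calvarial osteoblasts were lysed in TRIzol after treatment, and total RNA was extracted. Transcripts were quantified by real-time PCR using the comparative CT (ΔΔCT) method.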

Series [4] relates to Rattus norvegicus. The series can be described thus: Antiosteoporotic activity in Sprague-Dawley rat model of OVX-induced bone loss assessed as increase in femoral bone strength by measuring stiffness at 1 mg/kg, po via gavage for 12 weeks by 3 point bending test (reference value: 122.07 +/- 12.18 N/mm). In kind it is functional.
Series [5] can be described thus: Antioxidant activity assessed as SNP-induced nitric oxide free radical scavenging activity at 250 ug/ml after 150 mins by Griess reagent based method relative to control. In kind it is functional. The method, boiled down: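 Serial dilutions (1000 to 1.95 µg·ml⁻¹) were mixed with sodium nitroprusside (10 mM) and incubated 150 min. An equal volume of Griess reagent was added, and absorbance was read at 546 nm. Percentage scavenging was calculated relative to the control without compound.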

The nature of series [6]: Toxicity in Sprague-Dawley rat model of OVX-induced bone loss assessed as total uterine area at 5 mg/kg, po via gavage for 12 weeks (reference value: 0.11 +/- 0.003 mm2). The following applies: in vivo, 2016 h. In kind it is organism-based.
For series [7], the system named is Rattus norvegicus. Kind of series: Antiosteoporotic activity in Sprague-Dawley rat model of OVX-induced bone loss assessed as protection against microarchitectural deterioration by measuring trabecular number at 1 mg/kg, po via gavage for 12 weeks by microcomputed tomographic analysis (reference value: 0.56 +/- 0.06 /millimeter). Format: functional. The method, boiled down: (§1)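 Adult female Sprague-Dawley rats were ovariectomized and left 12 weeks to become osteopenic. They then received 12 weeks of once-daily oral gavage (1% gum acacia vehicle) or subcutaneous estradiol, five days a week. Femurs were collected at sacrifice and scanned by micro-CT for BMD and trabecular microarchitecture. Ten rats per group; mean ± SEM.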

A short description of series [8]: Antioxidant activity assessed as DPPH radical scavenging activity at 3.9 ug/ml after 30 mins by spectrophotometric method relative to control. In kind it is functional. The method, boiled down: (§2)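 The compound was serially diluted from 1000 to 1.95 µg·ml⁻¹ and mixed 1:1 with DPPH in methanol. After 30 min at room temperature, absorbance was read at 517 nm. Scavenging (%) = [(Abc − Abs)/Abc] × 100, where Abc is DPPH without compound.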

Series [9] can be described thus: Antioxidant activity assessed as DPPH radical scavenging activity at 250 ug/ml after 30 mins by spectrophotometric method relative to control. In kind it is functional. An outline of the steps:
as §2

The subject of series [10] is Rattus norvegicus. Kind of series: Antiosteoporotic activity in Sprague-Dawley rat model of OVX-induced bone loss assessed as protection against microarchitectural deterioration by measuring trabecular separation at 5 mg/kg, po via gavage for 12 weeks by microcomputed tomographic analysis (reference value: 1.31 +/- 0.06 millimeter). In kind it is functional. An outline of the steps: as §1

The test system of series [11] is Rattus norvegicus. The series can be described thus: Antiosteoporotic activity in Sprague-Dawley rat model of OVX-induced bone loss assessed as bone formation rate at 1 mg/kg, po via gavage for 12 weeks by microcomputed tomographic analysis (reference value: 0.171 +/- 0.005 um3/um2/day). Format: functional. The method, boiled down:
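Female Sprague-Dawley rats, 10-12 weeks old, ten per group, were ovariectomized and left 12 weeks for osteopenia. They were then dosed once daily by oral gavage for 12 weeks in 1% gum acacia vehicle. The estradiol arm received 100 µg·kg⁻¹ subcutaneously five days a week. Tetracycline and calcein were given intraperitoneally at 20 mg·kg⁻¹ each. Femur cross-sections (50 µm) were imaged by fluorescence microscopy for MAR and BFR.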

A short description of series [12]: Antioxidant activity assessed as DPPH radical scavenging activity after 30 mins by spectrophotometric method. Format: functional. An outline of the steps:
as §2

The test system of the next series is Calvarial osteoblast. Kind of series: Osteoprotective activity in Sprague-Dawley rat calvarial osteoblasts assessed as reduction in TNFalpha-induced apoptosis at 100 pM after 24 hrs by Annexin V/propidium iodide staining based FACS analysis relative to control. In kind it is functional. On the set-up: scale not given: the % may be the effect or the level left. The method, boiled down:
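Osteoblasts at 50–60% confluence, serum-withdrawn 3 h. Then 24 h with TNFα in α-MEM with 0.5% FBS, with 10 nM E2 as comparator. Annexin-V-FITC/PI staining, analysed by flow cytometry.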

`CCOC(=O)c1cc2c([nH]c3ccccc32)c(C(c2nnnn2C(C)(C)C)N2CCN(C)CC2)n1` (stereo not drawn): the Activity in series [1] is 3.7 um; with Rattus norvegicus [4], 151.3 N/mm; in series [5], 30.7%; in [6], 0.13 mm2; in the series on Rattus norvegicus [7], 1.34 /millimeter; in series [8], 3.82%. Further, the Activity in series [9] was 37.8%; in the series on Rattus norvegicus [10], 0.87 mm; in the series with Rattus norvegicus [11] it was 1.032 um3/um2/day; in series [12], “Dose-dependent effect”; in the series with Calvarial osteoblast, 47%. The “fold change (FC)” value in [2] and in series [3] was 1.8 - 4.6 each time.
